PMI act hi M6P: PMI (human) activation, high substrate | hit rate 0.34% among 190,000 | coupled PMI enzyme assay, resazurin fluorescence, 20 min; stronger effect = higher value; 1 = untreated enzyme, 0 = substrate-free blank | activation factor at 20 µM | AID 1216;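 active = activation factor of 2 or more at 20 µM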
Target sequence (P34949 whole entry, looked up): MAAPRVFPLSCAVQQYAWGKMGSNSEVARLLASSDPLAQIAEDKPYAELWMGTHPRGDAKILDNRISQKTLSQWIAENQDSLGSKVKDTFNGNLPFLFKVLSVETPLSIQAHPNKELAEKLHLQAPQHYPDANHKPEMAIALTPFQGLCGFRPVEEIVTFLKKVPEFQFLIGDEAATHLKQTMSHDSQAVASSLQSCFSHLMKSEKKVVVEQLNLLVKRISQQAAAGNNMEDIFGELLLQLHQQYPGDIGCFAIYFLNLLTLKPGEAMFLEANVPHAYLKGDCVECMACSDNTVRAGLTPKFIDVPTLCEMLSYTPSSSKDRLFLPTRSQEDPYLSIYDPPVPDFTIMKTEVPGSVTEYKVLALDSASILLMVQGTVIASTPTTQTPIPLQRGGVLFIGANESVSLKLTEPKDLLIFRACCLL
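Test system: human phosphomannose isomerase with PGI, G6PDH, diaphorase coupling enzymes / Doses: 20 µM compound, 1% DMSO / Times: enzyme reaction with compound 20 min at room temperature / Measured by: Diaphorase-driven resazurin-to-resorufin fluorescence, excitation 544, emission 590 nm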
G6PDH counter: inhibits Leuconostoc G6PDH, flagging false hits in G6PDH-based assays. inhibition, % at 5 µM. Purified L. mesenteroides G6PDH, diaphorase/resazurin coupled fluorescence, 45 min. hit rate 0.12% among 200,000. AID 1020; in the data active = inhibition above about 50%
Redox H2O2 prof: compounds producing H2O2 with reducing agent – biochemical, NIH compound library profiling, artefact control for MLSCN library redox annotation, primary screen; hit rate 0.03% among 200,000; activation, % at 10 µM; DTT-dependent redox cycling H2O2, phenol red/HRP absorbance; 100% = 100 µM peroxide control, 0% = buffer; AID 878;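 active = activation of at least 50% relative to the plate's high and low controls in the primary single-dose screen; inactive = activation below 50%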;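 note: compound incubated with DTT at 0.8 mM final as the reducing agent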
Diaphorase act: diaphorase activation or chemical reduction counter-screen; hit rate 0.005% among 190,000; Diaphorase/resazurin coupled assay, resorufin fluorescence, 16 min; stronger effect = higher value; 1 = vehicle wells, 0 = NADH-free wells; activation factor at 20 µM;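 active = diaphorase activity raised at least twofold by the compound at 20 µM; inactive = activation factor below 2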
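Material: purified diaphorase enzyme from Clostridium kluyveri; Also added: 0.114 mM NADH and 0.1 mM resazurin, final amounts; Doses: single compound dose of 20 µM, 1% DMSO final; Times: 16 min enzyme reaction, ambient temperature; Detection: resorufin fluorescence, excitation 544 nm, emission 590 nm; Measure: increased resorufin signal from activators or reducing compounds.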
PMI act: phosphomannose isomerase (human) activation | P34949 | purified human PMI, coupled resazurin fluorescence, 20 min; stronger effect = higher value; 1 = vehicle control, 0 substrate-free wells | activation factor at 20 µM | hit rate 0.005% among 190,000;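 active = activation factor of 2 or more at 20 µM, relative to plate controls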
Diaphorase inh: inhibits diaphorase or chemically oxidizes, flagging diaphorase assay artifacts; diaphorase resazurin-to-resorufin fluorescence, NADH, 16 min; bacterial (C. kluyveri) enzyme, not human; inhibition, % at 20 µM; hit rate 0.69% among 190,000;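 active = primary screen inhibition at 20 µM above a set limit, cut at about 50% in these data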;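 note: plate controls were DMSO with full reaction for no effect and wells lacking NADH for full effect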
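Assay system: diaphorase enzyme from Clostridium kluyveri; Input: enzyme working solution with 0.14 U/mL diaphorase; Timing: 16 min at room temperature; Technique: resorufin fluorescence, excitation 544 nm, emission 590 nm; Benchmarks: positive control minus NADH, DMSO neutral control.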
Starred values were filed as active, the others as inactive; nt = not tested or not shown. Compounds with a hit are over-represented: about 1.1% of the library has one in this group of screens.

SMILES	PMI act hi M6P	G6PDH counter	Redox H2O2 prof	Diaphorase act	PMI act	Diaphorase inh
CCOC(=O)C1=C(Cc2ccc(C)cc2)C(=O)c2ccccc2C1=O	1.5	54*	0	0.6	1.2	40
Cc1ccc(-c2ccnc(=S)[nH]2)cc1	0.9	-1	-4	0.3	0.9	67*
C/C(=N\Nc1ccc(F)cc1F)c1ccc(N2CCOCC2)cc1	2.4*	3	0	0.8	1.6	16
O=C(O)CC1S/C(=N/N=C/c2ccc(-c3ccccc3[N+](=O)[O-])o2)NC1=O (configuration not stated)	0.5	12	1	0.5	0.3	52*
COc1ccc(C)cc1N=Nc1ccc(O)c2ncccc12	0.7	8	0	0.7	1	26
S=c1nc(-c2sccc2OCc2ccc(Cl)cc2Cl)[nH][nH]1	0.8	-4	-2	0.5	0.9	54*
O=C(O)Cn1ncn(-c2ccc(OC(F)(F)F)cc2)c1=O	1.1	-2	-1	1	1.1	0
CCCn1c(SCC(=O)NCc2ccccc2)n[nH]c1=O	1	-2	0	1	1.1	3
CCOc1ccccc1OCC(=O)NC1CCCCC1	1.1	4	0	1	1.1	4
CC(C)CC1CCCCC1OC(=O)C[N+]1(C)CCCCC1 (configuration not stated)	1.2	14	7	1	0.9	2
CS(=O)(=O)Nc1ccc(OCc2ccccc2)cc1	1	-3	0	0.9	1	14
Cc1ccc(S(=O)(=O)NCC(=O)N(c2ccccc2)C(C(=O)NCc2ccccc2)c2ccco2)cc1 (configuration not stated)	0.9	6	0	0.5	0.4	51*
COCc1cc(C)nc2sc(C(=O)N3CCN(c4ccccc4)CC3)c(N)c12	0.9	8	-1	0.8	1	22
S=C1NC2(CCCCC2)Nc2ccccc21	2.5*	4	-1	0.9	1.7	11
Cc1c(-n2c(=S)[nH]c3ccccc3c2=O)c(=O)n(-c2ccccc2)n1C	1.1	-5	0	0.9	1	10
S=C1NC2(CCCC2)Nc2ccccc21	2.3*	11	0	0.9	1.7	6
O=C1CCN(N=Nc2cccc(Cl)c2)N1	2.2*	0	0	1	1.8	2
CCOCCCNC(=S)NCCCNc1nc2ccc(C)cc2cc1C#N	2.1*	7	0	0.8	1.6	17
CCOC(=O)C1=C(C)NC(=O)C1CC(=O)Nc1ccccc1 (configuration not stated)	3*	12	1	1.4	2.1*	-35
O=C(c1ccco1)N1CCN(S(=O)(=O)c2ccccc2[N+](=O)[O-])CC1	0.9	7	0	0.9	0.9	12
CCOc1ccc(C=Nc2cccc3ncccc23)cc1	0.3	12	3	0.5	0.4	51*
Cc1nc2sc3c(c2c(=O)[nH]1)CCC3	1	4	-1	1.1	1	-7
CN(Cc1ccccc1)C(=O)CCn1c(=O)oc2ccccc21	1	1	-2	0.9	1	7
Cc1cc([N+](=O)[O-])ccc1-c1ccc(C2Nc3ccccc3C(=O)N2O)o1 (configuration not stated)	0.9	-1	-3	0.3	1	68*
Cc1ccc2[nH]c3c(c2c1)CCc1cn[nH]c1-3	0.4	-45	1	0.3	0.3	70*
Cc1c(N=C2Nc3cccc4cccc2c34)c(=O)n(-c2ccccc2)n1C	0.6	6	-3	0.9	0.9	8
